# Publication PMC2932703 (Molecular cancer therapeutics, 2010)
# Read-outs that look alike come from different tables or passages of the source.
# What was measured:
# [1] = tested on: NTR1 mRNA; settings: breast cancer cells; cited from earlier work
# [2] = tested on: NTR1 promoter; test: NTR1 promoter-luciferase reporter assay; assay type: cell-based, human
# [3] = tested on: PTEN mRNA; test: Northern blot reprobed for PTEN expression; assay type: cell-based, human; settings: HT29 cells; blot stripped and reprobed
# [4] = tested on: NTR1 mRNA; test: Northern blot of NTR1 mRNA expression in CRC cell lines; assay type: cell-based, human
# [5] = tested on: c-myc mRNA; test: Northern blot of c-myc expression; assay type: cell-based, human
# Outline: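 HCT116 cells in McCoy's 5A with 10% FBS were serum-starved 24 h, pretreated with 2.5 mM test compound for 6 h, then given 100 nM NT or PBS vehicle for a further 0.5, 1 and 2 h. Total RNA (35 µg) was run on 1.2% agarose/formaldehyde gels and blotted to nylon. Blots were hybridised 8–12 h at 65°C with a 32P-UTP cRNA c-myc probe, read by autoradiography and reprobed for GAPDH.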
# [6] = tested on: cholecystokinin-B receptor mRNA; test: RNase protection assay, CCK; assay type: cell-based, human; settings: HT29 and SW480 cells; 2.5 mM NaBT, 20 h
# [7] = tested on: phospho-ERK1/2; test: Western blot of phospho-ERK1/2; assay type: cell-based, human; settings: SW480 and HCT116 cells; 18 h; NaBT 2.5 mM, apicidin 1 µM, Emodin 20 µM
# Outline: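 HCT116 and SW480 cells were exposed 18 h to test compounds or DMSO vehicle. Whole-cell protein was extracted, run on bis-Tris gels and transferred to PVDF. Blots were probed overnight in TBST with phospho-ERK1/2 and total ERK1/2 antibodies, then HRP secondary for 1 h, and detected by ECL. pERK1/2 signal was quantified densitometrically relative to total ERK1/2.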
# [8] = tested on: IL-8 mRNA; test: RNase protection assay of IL-8 expression; assay type: cell-based, human; settings: HCT116 cells; NaBT alone
# [9] = tested on: COX-2 mRNA; test: Northern blot of NT-induced COX-2 expression; assay type: cell-based, human; settings: HT29 cells; NaBT 2.5 mM pretreatment 6 h, then 100 nM NT
# [10] = tested on: gastrin-releasing peptide receptor mRNA; test: RNase protection assay, gastrin-releasing peptide receptor mRNA; assay type: cell-based, human; settings: NaBT treatment; data not shown
# [11] = tested on: CCK-A receptor mRNA; test: RNase protection assay, CCK-A receptor mRNA; assay type: cell-based, human; settings: NaBT treatment; data not shown
# [12] = tested on: NTR1 protein; test: Western blot of NTR1 protein expression; assay type: cell-based, human; settings: SW480 and HT29 cells; 2.5 mM, 18 h
# Outline: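 Cells were treated with 2.5 mM test compound or PBS vehicle for 18 h, then lysed in cell lysis buffer. Equal protein was run on bis-Tris gels and transferred to PVDF. Blots were incubated overnight in TBST with anti-human NTR1 antibody, then HRP secondary for 1 h, and detected by ECL. Blots were stripped and reprobed for β-actin; NTR1 bands were quantified densitometrically relative to β-actin.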
# [13] = tested on: ERK; settings: human hepatocellular carcinoma cells; cited from earlier work
# [14] = HT29 cells, treatment for 4h, confirmed using SW620 cells
# [15] = all NTR1-positive cell lines tested: HT29, HCT116, SW480, SW620, KM20, HDACi
compound,measurement,setting,value
[Cl-].[Li+] [LiCl],NTR1 mRNA,[1],increased
"CCCC(=O)[O-].[Na+] [NaBT, Sodium butyrate]",NTR1 promoter activity,"[2]; SW480 and HCT116 cells, 2.5 mM NaBT, 20 h",dramatically decreased NTR1 promoter activity
same,PTEN expression,[3],increased PTEN expression
same,NTR1 expression (mRNA),"[4]; SW480, HCT116 (Fig.1B), SW620, KM20 (data not shown), NaBT",inhibited NTR1 expression
same,basal c-myc expression,[5]; HCT116 cells,decreased basal c-myc expression
same,NT-stimulated c-myc induction,"[5]; NaBT 2.5 mM pretreatment 6 h, then 100 nM NT",prevented NT-stimulated c-myc induction
same,cholecystokinin-B receptor mRNA expression,[6],did not affect mRNA expression
same,phospho-ERK1/2 levels,[7],significantly decreased phospho-ERK1/2 levels
same,IL-8 expression,[8],slightly increased IL-8 expression
same,NT-induced COX-2 expression,[9],blocked
same,gastrin-releasing peptide receptor mRNA expression,[10],did not affect mRNA expression
same,CCK-A receptor mRNA expression,[11],did not affect mRNA expression
same,NTR1 protein expression,[12],decreased NTR1 protein expression
COc1cccc(-c2cc(=O)c3ccccc3o2)c1N [PD98059],NTR1 mRNA expression,"[4]; HCT116 and SW480 cells (also SW620, KM20 data not shown), 16 h, Uo126 0.5-5 µM, PD98059 20 µM, SB-203580 10 µM",identical to those using Uo126
C[S+]([O-])c1ccc(-c2nc(-c3ccncc3)c(-c3ccc(F)cc3)[nH]2)cc1 (centres unmarked) [SB-203580],NTR1 mRNA expression,[4],did not affect NTR1 expression
Cn1cc(C2=C(c3ccc(Cl)cc3Cl)C(=O)NC2=O)c2ccccc21 [SB-216763],NTR1 mRNA expression,"[4]; HT29 and SW480 cells, GSK-3β inhibitor over a time course",significantly upregulated NTR1 mRNA expression
same,NTR1 mRNA suppression resulting from NaBT treatment,"[4]; HT29 cells, pre-treated 30 min, then combination with NaBT for 6 h",partially attenuated
"CC(/C=C/C(=O)NO)=C\[C@@H](C)C(=O)c1ccc(N(C)C)cc1 [TSA, Trichostatin A]",NTR1 mRNA expression,[4]; [14],significantly decreased NTR1 mRNA expression
same,NTR1 mRNA expression,[4]; [15],suppressed NTR1
N#CC(=C(/N)Sc1ccccc1N)/C(C#N)=C(/N)Sc1ccccc1N [Uo126],decrease in NTR1 promoter activity,"[2]; SW480 cells, 5 µM, 16 h",approximately 70%
same,NTR1 mRNA expression,[4],suppressed NTR1 mRNA expression in a time- and dose-dependent fashion
CCC(=O)CCCCC[C@@H]1NC(=O)[C@H]2CCCCN2C(=O)[C@H]([C@@H](C)CC)NC(=O)[C@H](Cc2cn(OC)c3ccccc23)NC1=O [apicidin],NTR1 mRNA expression,[4]; [14],significantly decreased NTR1 mRNA expression
same,NTR1 mRNA expression,[4]; [15],suppressed NTR1
same,phospho-ERK1/2 levels,[7],significantly decreased phospho-ERK1/2 levels
Cc1cc(O)c2c(c1)C(=O)c1cc(O)cc(O)c1C2=O [emodin],phospho-ERK1/2 levels,[7],did not affect ERK1/2 levels
Nc1ccccc1NC(=O)c1ccc(CNC(=O)OCc2cccnc2)cc1 [entinostat],NTR1 mRNA expression,[4]; [15],suppressed NTR1
CCCC(CCC)C(=O)O [valproic acid],NTR1 mRNA expression,[4]; [15],suppressed NTR1
same,activation of ERK,[13],decreased activation of ERK
Neurotensin [NT],c-myc expression,"[5]; 100 nM NT, 0.5 h, 1 h and 2 h, serum-starved cells",increased c-myc expression in time-dependent fashion
